Reference: PMC5689172 (Biochemistry and Biophysics Reports, 2016)
pIC50: −log10 of the molar value. Values after ≈ are worked out from the molar mass of the structure shown. Like-named read-outs stand apart in the source and are kept apart here.

Columns and labels:
[1] = Antioxidant activity, DPPH radical scavenging assay; type: biochemical; settings: read-out: RSA IC50, 30 min, 517 nm
How it was run: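 Sample solution (test compound, 1 mg/mL in DMSO) was mixed with 0.1 mM DPPH in methanol and kept 30 min in the dark. Absorbance was read at 517 nm. Radical scavenging activity (%) = [1 − Abs(sample)/Abs(control)] × 100. α-Tocopherol was the positive control.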

[2] = system: L. monocytogenes; assay: Antimicrobial activity, agar dilution method; type: cell-based; settings: Listeria monocytogenes
How it was run: (§1)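 Test compound in DMSO, mixed with Mueller–Hinton broth, two-fold serially diluted, and incorporated into MH agar at final 0.25–256 μg/mL. Agar with 0.5% DMSO served as reagent control. Organisms were grown overnight in MH broth at 37 °C, diluted in normal saline to 0.5 McFarland (1.5×10⁸ CFU/mL), and inoculated onto plates. Plates were incubated at 37 °C for 24–48 h, then MIC was recorded.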

[3] = system: Gram-positive bacteria; assay: Antimicrobial activity, agar dilution method, summarised over the group; type: cell-based
How it was run: as §1

[4] = read-out: SOD (superoxide dismutase) activity IC50; cited from earlier work
[5] = system: C. albicans ATCC 90028; assay: Antimicrobial activity, agar dilution method; type: cell-based; settings: Candida albicans, ATCC90028
How it was run: as §1

[6] = system: S. aureus ATCC 29213; assay: Antimicrobial activity, agar dilution method; type: cell-based; settings: Staphylococcus aureus, ATCC29213
How it was run: as §1

[7] = system: M. luteus ATCC 10240; assay: Antimicrobial activity, agar dilution method; type: cell-based; settings: Micrococcus luteus, ATCC10240
How it was run: as §1

[8] = system: S. Choleraesuis ATCC 10708; assay: Antimicrobial activity, agar dilution method; type: cell-based; settings: Salmonella enterica, ATCC10708|CHOLERAESUIS
How it was run: as §1

[9] = system: K. pneumoniae ATCC 700603; assay: Antimicrobial activity, agar dilution method; type: cell-based; settings: Klebsiella pneumoniae, ATCC700603
How it was run: as §1

[10] = system: P. aeruginosa ATCC 27853; assay: Antimicrobial activity, agar dilution method; type: cell-based, Pseudomonas aeruginosa
How it was run: as §1

[11] = system: S. Typhimurium ATCC 13311; assay: Antimicrobial activity, agar dilution method; type: cell-based; settings: Salmonella enterica, ATCC13311|TYPHIMURIUM
How it was run: as §1

[12] = system: S. putrefaciens ATCC 8071; assay: Antimicrobial activity, agar dilution method; type: cell-based; settings: Shewanella putrefaciens, ATCC8071
How it was run: as §1

[13] = system: E. faecalis ATCC 33186; assay: Antimicrobial activity, agar dilution method; type: cell-based; settings: Enterococcus faecalis, ATCC33186
How it was run: as §1

[14] = system: S. dysenteriae; assay: Antimicrobial activity, agar dilution method; type: cell-based; settings: Shigella dysenteriae
How it was run: as §1

[15] = system: B. subtilis ATCC 6633; assay: Antimicrobial activity, agar dilution method; type: cell-based; settings: Bacillus subtilis, ATCC6633
How it was run: as §1

[16] = system: MRC-5 cell line; settings: read-out: Cytotoxicity IC50; MRC-5 cells, MTT; cited from earlier work
[17] = system: A. xylosoxidans ATCC 27061; assay: Antimicrobial activity, agar dilution method; type: cell-based; settings: Achromobacter xylosoxidans, ATCC27061
How it was run: as §1

[18] = system: E. coli ATCC 25922; assay: Antimicrobial activity, agar dilution method; type: cell-based; settings: Escherichia coli, ATCC25922
How it was run: as §1

[19] = system: S. Enteritidis; assay: Antimicrobial activity, agar dilution method; type: cell-based; settings: Salmonella enterica
How it was run: as §1

[20] = system: A. hydrophila; assay: Antimicrobial activity, agar dilution method; type: cell-based; settings: Aeromonas hydrophila
How it was run: as §1

[21] = system: S. epidermidis ATCC 12228; assay: Antimicrobial activity, agar dilution method; type: cell-based; settings: Staphylococcus epidermidis, ATCC12228
How it was run: as §1

[22] = system: B. cereus; assay: Antimicrobial activity, agar dilution method; type: cell-based; settings: Bacillus cereus
How it was run: as §1

[23] = system: P. stutzeri ATCC 17587; assay: Antimicrobial activity, agar dilution method; type: cell-based, Pseudomonas stutzeri; settings: Stutzerimonas stutzeri, ATCC17587
How it was run: as §1

[24] = system: P. shigelloides; assay: Antimicrobial activity, agar dilution method; type: cell-based; settings: Plesiomonas shigelloides
[25] = system: S. cerevisiae ATCC 2601; assay: Antimicrobial activity, agar dilution method; type: cell-based; settings: Saccharomyces cerevisiae, ATCC2601
How it was run: as §1

[26] = system: S. aureus ATCC 25923; assay: Antimicrobial activity, agar dilution method; type: cell-based; settings: Staphylococcus aureus, ATCC25923
How it was run: as §1

[27] = system: M. morganii; assay: Antimicrobial activity, agar dilution method; type: cell-based; settings: Morganella morganii
How it was run: as §1

[28] = system: C. diphtheriae NCTC 10356; assay: Antimicrobial activity, agar dilution method; type: cell-based; settings: Corynebacterium diphtheriae, NCTC10356
How it was run: as §1

[29] = system: C. freundii; assay: Antimicrobial activity, agar dilution method; type: cell-based; settings: Citrobacter freundii
How it was run: as §1

[30] = system: Gram-negative bacteria; assay: Antimicrobial activity, agar dilution method, summarised over the group; type: cell-based
How it was run: as §1

[31] = system: S. marcescens ATCC 8100; assay: Antimicrobial activity, agar dilution method; type: cell-based; settings: Serratia marcescens, ATCC8100
How it was run: as §1

[32] = system: E. faecalis ATCC 29212; assay: Antimicrobial activity, agar dilution method; type: cell-based; settings: Enterococcus faecalis, ATCC29212
How it was run: as §1

[33] = system: twenty-seven strains of microorganisms; type: cell-based; settings: Saccharomyces cerevisiae
How it was run: as §1

[34] = Pseudomonas aeruginosa, ATCC27853

Question: With `Oc1cccc2cccnc12` [8HQ (1), 8-Hydroxyquinoline] as the compound, how does the pIC50 [1] read?
Answer: Its pIC50 is 3.21.

Question: What about the MIC [2] of the same compound?
Answer: The MIC was 3.44 µM (≈ 0.499 µg/mL).

Question: And the MIC [3]?
Answer: Its MIC is 3.44 to 13.8 µM (≈ 0.499 to 2 µg/mL).

Question: And the pIC50 [4]?
Answer: Its pIC50 is 4.04.

Question: What about the MIC [5] of the same compound?
Answer: The MIC was 13.8 µM (≈ 2 µg/mL).

Question: And the MIC [6]?
Answer: The MIC was 6.89 µM (≈ 1 µg/mL).

Question: And the MIC [7]?
Answer: Its MIC is 13.8 µM (≈ 2 µg/mL).

Question: What about the MIC [8] of the same compound?
Answer: Its MIC is 882 µM (≈ 128 µg/mL).

Question: And the MIC [9]?
Answer: Its MIC is 882 µM (≈ 128 µg/mL).

Question: What about the MIC ([10]; P. aeruginosa ATCC 27853, agar dilution) of the same compound?
Answer: Its MIC is greater than 1763.57 µM.

Question: What about the MIC [10, 34] of the same compound?
Answer: The MIC was greater than 1760 µM.

Question: What about the MIC [11] of the same compound?
Answer: The MIC was 220 µM (≈ 32 µg/mL).

Question: What about the MIC [12] of the same compound?
Answer: Its MIC is 220 µM (≈ 32 µg/mL).

Question: And the MIC [13]?
Answer: The MIC was 13.8 µM (≈ 2 µg/mL).

Question: What about the MIC [14] of the same compound?
Answer: Its MIC is 220 µM (≈ 32 µg/mL).

Question: What about the MIC [15] of the same compound?
Answer: Its MIC is 6.89 µM (≈ 1 µg/mL).

Question: What about the pIC50 [16] of the same compound?
Answer: Its pIC50 is 5.20.

Question: And the MIC [17]?
Answer: Its MIC is 55.1 µM (≈ 8 µg/mL).

Question: What about the MIC [18] of the same compound?
Answer: Its MIC is 220 µM (≈ 32 µg/mL).

Question: What about the MIC [19] of the same compound?
Answer: The MIC was 882 µM (≈ 128 µg/mL).

Question: And the MIC [20]?
Answer: The MIC was 110 µM (≈ 16 µg/mL).

Question: What about the MIC [21] of the same compound?
Answer: The MIC was 6.89 µM (≈ 1 µg/mL).

Question: And the MIC [22]?
Answer: The MIC was 13.8 µM (≈ 2 µg/mL).

Question: What about the MIC [23] of the same compound?
Answer: The MIC was 220 µM (≈ 32 µg/mL).

Question: And the MIC [24]?
Answer: The MIC was 13.8 µM (≈ 2 µg/mL).

Question: What about the MIC [25] of the same compound?
Answer: Its MIC is 13.8 µM (≈ 2 µg/mL).

Question: And the MIC [26]?
Answer: The MIC was 6.89 µM (≈ 1 µg/mL).

Question: And the MIC [27]?
Answer: The MIC was 882 µM (≈ 128 µg/mL).

Question: What about the MIC [28] of the same compound?
Answer: The MIC was 13.8 µM (≈ 2 µg/mL).

Question: And the MIC [29]?
Answer: The MIC was 220 µM (≈ 32 µg/mL).

Question: And the MIC [30]?
Answer: The MIC was 110 to 882 µM (≈ 16 to 128 µg/mL).

Question: What about the MIC [30, 34] of the same compound?
Answer: Its MIC is 13.8 to 882 µM (≈ 2 to 128 µg/mL).

Question: And the MIC [31]?
Answer: Its MIC is 220 µM (≈ 32 µg/mL).

Question: What about the MIC [32] of the same compound?
Answer: The MIC was 13.8 µM (≈ 2 µg/mL).

Question: And the MIC [33]?
Answer: Its MIC is 3.44 to 13.8 µM (≈ 0.499 to 2 µg/mL).
